# Bioassay records: PubChem, Broad Institute
# T cruzi growth-1: inhibitors of T. cruzi proliferation; inhibition, % at 8.34 µM; AID 624255; 77,000 tested, 5.9% active; T. cruzi beta-gal in NIH3T3, GalScreen luminescence, 90 h;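 active = mean inhibition above about 93%, with at least 55% of replicates each passing it, limit read from the data, passing the limit was not always enough; inconclusive = only one of those two conditions holds; inactive = neither condition holds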
# IDH1 mut inh: blocks human IDH1 R132H reductase activity; diaphorase/resazurin fluorescence, 60 min; inhibition, % at 10 µM; 70,000 tested, 0.18% active; in the data active = inhibition above about 34%; inconclusive = no clear call, values can overlap the other calls; inactive = below about 11%
# KDM4C inh: inhibitors of human demethylase GASC-1 KDM4C; Q9H3R0; GST-KDM4C 2-372, H3K9me3 peptide, LANCE TR-FRET; inhibition, % at 12.5 µM; 96,000 tested, 0.15% active; AID 720574;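 active = mean replicate inhibition above about 25%, with at least 55% of replicates also reaching it, limit read from the data, passing the limit was not always enough; inconclusive = only one of those two conditions met; inactive = neither condition met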
# Target sequence (Q9H3R0 2-372 limits assumed): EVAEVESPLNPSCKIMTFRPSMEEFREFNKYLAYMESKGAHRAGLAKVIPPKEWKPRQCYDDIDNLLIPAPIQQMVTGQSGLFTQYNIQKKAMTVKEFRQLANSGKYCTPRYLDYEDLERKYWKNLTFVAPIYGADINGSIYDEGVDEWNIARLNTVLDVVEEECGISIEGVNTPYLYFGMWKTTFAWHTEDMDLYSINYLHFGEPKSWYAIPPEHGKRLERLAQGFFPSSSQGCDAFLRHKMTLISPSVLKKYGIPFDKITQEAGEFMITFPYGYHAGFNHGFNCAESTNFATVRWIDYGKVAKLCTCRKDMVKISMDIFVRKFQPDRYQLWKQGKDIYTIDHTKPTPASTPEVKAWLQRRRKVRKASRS
#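 Material: GST-tagged GASC-1 (JMJD2C) catalytic fragment, aa 2-372 / Quantity: enzyme final amount 10 nM / Medium: HEPES buffer, pH 7.5, plus ascorbate / Doses: one test concentration per compound / Incubation: 30 min reaction, 60 min detection, RT / Measured by: LANCE TR-FRET / Read-out: inhibition from TR-FRET ratio decrease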
# T cruzi growth-2: Trypanosoma cruzi proliferation inhibition; shares compounds with T cruzi growth-1; T. cruzi beta-gal in NIH3T3, GalScreen luminescence, 90 h; inhibition, % at 8.35 µM; 5,600 tested, 72% active; AID 651739;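 active = mean replicate inhibition above about 95% and at least 55% of replicates individually reaching it, limit read from the data; inconclusive = only one of the two criteria is met; inactive = neither criterion is met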
# T cruzi growth-3: inhibitors of T. cruzi proliferation. shares compounds with T cruzi growth-1. T. cruzi beta-gal in NIH3T3, GalScreen luminescence, 90 h. inhibition, % at 2.09 µM. 5,600 tested, 21% active;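 active = mean inhibition above about 95%, with at least 55% of replicates also reaching it, limit read from the data; inconclusive = meets just one of the two conditions; inactive = meets neither condition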
# NIH3T3 tox: kills mouse NIH/3T3 fibroblasts. shares compounds with T cruzi growth-1. NIH/3T3 viability, CellTiter-Glo ATP luminescence, 90 h. cytotoxicity (signal decrease), % at 8.35 µM. 5,600 tested, 14% active. AID 651742;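 active = mean signal decrease across replicates above about 35% based on untreated-well scatter, with enough replicates individually passing, limit read from the data; inconclusive = no rule stated though some were filed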
# 3T3 cytotox 2: NIH/3T3 (mouse) viability loss; NIH/3T3 viability, CellTiter-Glo ATP luminescence, 90 h; AID 651744; shares compounds with T cruzi growth-1; 5,600 tested, 56% active; inhibition, % at 24.9 µM;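 active = mean loss of cell viability signal at or above a set limit, and enough replicates individually reaching it; inconclusive = meets only the mean limit or only the replicate share; inactive = meets neither condition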
# Hits are given with their value; – = inactive; ? = inconclusive; · = no result shown; ! = a repeat was not active. Only a selection was taken, and hits are over-represented in it overall.
SMILES,T cruzi growth-1,IDH1 mut inh,KDM4C inh,T cruzi growth-2,T cruzi growth-3,NIH3T3 tox,3T3 cytotox 2
CC(C)CC#Cc1ccc2c(c1)O[C@@H](CN(C)C(=O)C1CCCCC1)[C@H](C)CN([C@@H](C)CO)S2(=O)=O,122,·,–,104,104,–,105
CNC[C@@H]1Oc2c(NS(=O)(=O)c3ccc(OC)cc3)cccc2C(=O)N([C@@H](C)CO)C[C@H]1C,·,·,–,·,·,·,·
CN(C)C(=O)c1ccc(-c2ccc3c(c2)[C@H]2[C@H](CCN2C(=O)C2CCOCC2)[C@H](CO)N3C)cc1,–,·,–,·,·,·,·
CNC[C@@H]1OCCCC[C@@H](C)Oc2ccc(NC(=O)Nc3ccc(C(F)(F)F)cc3)cc2C(=O)N([C@@H](C)CO)C[C@@H]1C,–,–,–,·,·,·,·
C[C@H]1CN([C@@H](C)CO)C(=O)c2cc(C#Cc3ccccc3F)cnc2O[C@H]1CN(C)S(=O)(=O)c1ccccc1F,97!,–,–,107,–,60,40
C[C@H](CO)N1C[C@H](C)[C@@H](CN(C)C(=O)c2cccnc2)Oc2cc(-c3cccc(C#N)c3)ccc2S1(=O)=O,–,–,–,·,·,·,·
Cc1cc(C(=O)Nc2cccc3c2O[C@H](CN(C)C)[C@H](C)CN([C@@H](C)CO)C3=O)n(C)n1,?,·,–,–,–,–,–
COc1ccc(S(=O)(=O)N(C)C[C@@H]2OCCCC[C@H](C)Oc3ccc(NC(=O)c4ccccc4)cc3C(=O)N([C@H](C)CO)C[C@H]2C)cc1,–,·,–,·,·,·,·
C[C@H](CO)N1C[C@H](C)[C@H](CN(C)C(=O)C2CCCCC2)Oc2cc(C3=CCCC3)ccc2S1(=O)=O,–,–,–,·,·,·,·
C[C@@H]1CCCCO[C@H](CN(C)S(=O)(=O)c2cccs2)[C@H](C)CN([C@H](C)CO)C(=O)c2cc(NS(C)(=O)=O)ccc2O1,–,–,–,·,·,·,·
O=C(CSc1nnnn1-c1ccccc1)Nc1ccc(-c2nc3ccccc3s2)cc1,·,–,·,·,·,·,·
C[C@@H]1CN([C@H](C)CO)C(=O)c2cc(NS(=O)(=O)c3ccc(Cl)cc3)ccc2O[C@@H]1CN(C)Cc1ccc(-c2ccccc2)cc1,?,–,–,98,–,92,105
CCCC#Cc1ccc2c(c1)O[C@@H](CN(C)C(=O)C1CCCCC1)[C@@H](C)CN([C@H](C)CO)S2(=O)=O,–,·,–,·,·,·,·
CO[C@H](CN(C)C(=O)Nc1ccc(Cl)cc1)[C@H](C)CN(Cc1ccccc1Cl)[C@H](C)CO,109,–,–,109,–,?,60
C[C@@H]1CN([C@@H](C)CO)S(=O)(=O)c2ccc(C3=CCCC3)cc2O[C@H]1CN(C)CC1CCCC1,106.6,–,–,96.7,–,40.6,105.1
CC(C)NC(=O)NCC[C@H]1CC[C@@H](NS(=O)(=O)c2ccc(-c3ccccc3)cc2)[C@@H](CO)O1,–,–,–,·,·,·,·
C[C@@H]1CCCCO[C@H](CN(C)C(=O)Nc2ccc3c(c2)OCO3)[C@@H](C)CN([C@@H](C)CO)C(=O)c2cc(NS(C)(=O)=O)ccc2O1,–,–,–,·,·,·,·
CN(C)c1ccc2c3c(ccc(N(C)C)c13)[C@](O)(C(F)(F)F)O[C@]2(O)C(F)(F)F,·,–,·,·,·,·,·
C[C@@H]1CN([C@H](C)CO)C(=O)c2cc(NC(=O)C3CCCCC3)ccc2O[C@@H](C)CCCCO[C@@H]1CN(C)Cc1ccc(C(F)(F)F)cc1,?,·,–,–,113,–,–
CC(C)C#Cc1ccc([C@@H]2[C@@H](C#N)N(C(=O)c3cccc(F)c3)[C@H]2CO)cc1,97,·,–,103,–,–,–
CN(C)C(=O)C[C@H]1CC[C@H](NC(=O)Nc2cccc(F)c2)[C@@H](CO)O1,·,–,–,·,·,·,·
C/C=C/c1cnc2c(c1)C(=O)N([C@H](C)CO)C[C@H](C)[C@H](CN(C)S(=O)(=O)c1ccc(F)cc1)O2,–,–,–,·,·,·,·
C[C@H]1CN([C@@H](C)CO)C(=O)c2cc(NC(=O)C3CC3)ccc2O[C@H]1CN(C)CC1CCCCC1,–,–,–,·,·,·,·
CN(C)C(=O)c1cccc(-c2ccc3c(c2)[C@H]2[C@H](CCN2C(=O)c2ccccc2F)[C@@H](CO)N3)c1,101.0,·,–,103.7,–,–,–
O=S(=O)(N[C@@H]1CC[C@@H](CCn2cc(-c3ccccn3)nn2)O[C@@H]1CO)c1cccc(F)c1,–,–,–,·,·,·,·
SMILES,T cruzi growth-1,IDH1 mut inh,KDM4C inh,T cruzi growth-2,T cruzi growth-3,NIH3T3 tox,3T3 cytotox 2
C[C@@H]1CN([C@@H](C)CO)C(=O)CCCn2cc(nn2)CO[C@@H]1CN(C)C(=O)Nc1ccccc1,?,–,–,–,–,–,–
C[C@@H]1CN([C@@H](C)CO)C(=O)c2cc(C#Cc3ccccc3F)cnc2O[C@@H]1CN(C)S(=O)(=O)c1ccccc1,114,–,–,99,–,–,50
C[C@H]1CCCCO[C@H](CN(C)Cc2ccc3c(c2)OCO3)[C@@H](C)CN([C@@H](C)CO)C(=O)c2cc(NC(=O)Nc3ccc(C(F)(F)F)cc3)ccc2O1,?,–,–,–,106.3,91.2,102.8
O=C(C[C@@H]1CC[C@@H]2[C@H](COC[C@H](O)CN2Cc2ccc(Oc3ccccc3)cc2)O1)Nc1nccs1,133.1,·,–,100.4,–,–,–
C/C=C/c1ccccc1[C@@H]1[C@H](C#N)N(c2ncc(CC)s2)[C@H]1CO,·,·,–,·,·,·,·
COCC(=O)N1CCCCN2[C@H](C1)[C@@H](c1ccc(-c3ccc(C)cc3)cc1)[C@@H]2CO,–,·,–,·,·,·,·
Cc1noc(C)c1S(=O)(=O)N(C)C[C@H]1OCCCC[C@@H](C)Oc2ccc(NS(=O)(=O)c3ccc(Cl)cc3)cc2C(=O)N([C@@H](C)CO)C[C@@H]1C,100,·,–,107,–,–,–
C[C@H](CO)N1C[C@H](C)[C@H](CN(C)Cc2ccc(Cl)c(Cl)c2)Oc2c(NC(=O)Nc3cccc4ccccc34)cccc2C1=O,–,·,–,·,·,·,·
C[C@@H]1CCCCO[C@H](CN(C)C(=O)Nc2ccc(F)cc2)[C@H](C)CN([C@@H](C)CO)C(=O)c2cc(NC(=O)Nc3ccc(C(F)(F)F)cc3)ccc2O1,97,–,–,102,115,–,–
COCC#Cc1ccc([C@@H]2[C@@H](CO)N3CCCCN(Cc4ccncc4)C[C@H]23)cc1,–,·,–,·,·,·,·
C[C@@H]1CCCCO[C@H](CN(C)C(=O)Cc2ccccc2)[C@H](C)CN([C@@H](C)CO)C(=O)c2cc(NS(=O)(=O)c3ccc(Cl)cc3)ccc2O1,–,–,–,·,·,·,·
C[C@H](CO)N1C[C@H](C)[C@@H](CN(C)C(=O)Cc2cccnc2)Oc2cc(C#Cc3ccccc3F)ccc2S1(=O)=O,·,·,–,·,·,·,·
